Source: ChEMBL document CHEMBL2321713 (Bioorg Med Chem, 2013)

Experiments:
Liver microsomes [1] = test: Drug metabolism in human liver microsomes assessed as aromatic ring hydroxylation after 30 mins by LC-UV/MS analysis; format: ADME, Microsome; conditions: 0.5 h
In short: (§1)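 Rat or human liver microsomes (20 mg protein/ml suspension) were added to start reactions after test compound (1 mM stock) in 50 mM Tris-Cl pH 7.4 with MgCl2 was pre-incubated 30 min at 37 °C. Incubation ran 30 min at 37 °C, shaken in air. Reactions were quenched with ice-cold dichloromethane plus internal standards. Metabolites were separated on C18 (acetonitrile/water gradient 40→60%) and identified by positive-mode MS.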

Liver microsomes [2] = test: Drug metabolism in rat liver microsomes assessed as C3-demethylation after 30 mins by LC-UV/MS analysis; format: ADME, Microsome; conditions: 0.5 h; in short: as §1
[3] = biological target: T1, Melatonin receptor type 1A (Homo sapiens, UniProt P48039); test: Agonist activity at human MT1 receptor expressed in CHO cells coexpressing Galpha protein 16z25 assessed as increase in calcium mobilization measured for 3 mins by FLIPR assay; format: functional, cell-based
In short: (§2)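 CHO cells stably expressing human MT1 or MT2 with chimeric Gα16z25 were seeded in growth medium the day before. Fluorescence at 488 nm excitation was followed for 3 min after agonist addition.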

Homo sapiens [4] = species: Homo sapiens; test: Selectivity ratio of Ki for human MT1 receptor to Ki for human MT2 receptor
In short: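 Whole-cell competition binding on CHO cells stably expressing hMT1 or hMT2, 1.5×10^5 cells per tube. Incubated 60 min at 4 °C, then filtered through GF/C and counted. Means of duplicate experiments. Ratio is MT1 Ki/MT2 Ki.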

Homo sapiens [5] = species: Homo sapiens; test: Selectivity ratio of EC50 for human MT1 receptor to EC50 for human MT2 receptor
In short: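 Ca2+ mobilization (FLIPR) in CHO clonal lines stably co-expressing hMT1 or hMT2 with chimeric Gα16z25. Cells seeded a day before, loaded with 2 µM Fluo-4 in HBSS (pH 7.5) with 2.5 mM probenecid, 1 h, 37 °C. Fluorescence read 3 min after agonist addition, excitation 488 nm. […] Ratio is MT1 EC50/MT2 EC50.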

Liver microsomes [6] = test: Drug metabolism in human liver microsomes assessed as C3-demethylation after 30 mins by LC-UV/MS analysis; format: ADME, Microsome; conditions: 0.5 h; in short: as §1
Liver microsomes [7] = test: Drug metabolism in human liver microsomes assessed as C3'-demethylation after 30 mins by LC-UV/MS analysis; format: ADME, Microsome; conditions: 0.5 h; in short: as §1
[8] = Intrinsic clearance in human liver microsomes after 30 mins by HPLC/MS analysis; format: ADME, Microsome; conditions: read-out: CLH
In short: (§3)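 Rat or human liver microsomal incubations at 37 °C were analysed for percent parent remaining over incubation time. k is the slope of the linear regression of ln(% remaining) versus time, and t1/2 = 0.693/k. In vitro intrinsic clearance was derived from t1/2 and used to predict hepatic clearance.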

[9] = Elimination half life in rat liver microsomes by HPLC/MS analysis; format: ADME, Microsome; conditions: read-out: beta t1/2; in short: as §3
Liver microsomes [10] = test: Drug metabolism in rat liver microsomes assessed as C3'-demethylation after 30 mins by LC-UV/MS analysis; format: ADME, Microsome; conditions: 0.5 h; in short: as §1
[11] = Intrinsic clearance in rat liver microsomes after 30 mins by HPLC/MS analysis; format: ADME, Microsome; conditions: read-out: CLH; in short: as §3
[12] = biological target: T2, Melatonin receptor type 1B (Homo sapiens, UniProt P49286); test: Agonist activity at human MT2 receptor expressed in CHO cells coexpressing Galpha protein 16z25 assessed as increase in calcium mobilization measured for 3 mins by FLIPR assay; format: functional, cell-based; in short: as §2
T2 sequence (P49286 whole entry): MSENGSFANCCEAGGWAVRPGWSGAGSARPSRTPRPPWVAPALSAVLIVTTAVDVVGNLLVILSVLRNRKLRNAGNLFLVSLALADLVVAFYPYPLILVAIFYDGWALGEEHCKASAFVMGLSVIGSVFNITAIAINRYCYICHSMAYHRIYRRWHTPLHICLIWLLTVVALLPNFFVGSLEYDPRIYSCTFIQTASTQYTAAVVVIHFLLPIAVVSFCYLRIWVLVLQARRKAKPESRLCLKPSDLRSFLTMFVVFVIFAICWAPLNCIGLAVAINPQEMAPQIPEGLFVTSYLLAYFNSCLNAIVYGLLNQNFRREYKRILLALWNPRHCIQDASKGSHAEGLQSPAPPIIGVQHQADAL

[13] = biological target: T1, Melatonin receptor type 1A; test: Displacement of [3H]melatonin from human MT1 receptor expressed in CHO cells after 60 mins by microbeta scintillation method; format: cell-based
Liver microsomes [14] = test: Drug metabolism in rat liver microsomes assessed as aromatic ring hydroxylation after 30 mins by LC-UV/MS analysis; format: ADME, Microsome; conditions: 0.5 h; in short: as §1
[15] = biological target: T2, Melatonin receptor type 1B; test: Displacement of [3H]melatonin from human MT2 receptor expressed in CHO cells after 60 mins by microbeta scintillation method; format: cell-based
[16] = Elimination half life in human liver microsomes by HPLC/MS analysis; format: ADME, Microsome; conditions: read-out: beta t1/2; in short: as §3

T1 sequence (P48039 whole entry): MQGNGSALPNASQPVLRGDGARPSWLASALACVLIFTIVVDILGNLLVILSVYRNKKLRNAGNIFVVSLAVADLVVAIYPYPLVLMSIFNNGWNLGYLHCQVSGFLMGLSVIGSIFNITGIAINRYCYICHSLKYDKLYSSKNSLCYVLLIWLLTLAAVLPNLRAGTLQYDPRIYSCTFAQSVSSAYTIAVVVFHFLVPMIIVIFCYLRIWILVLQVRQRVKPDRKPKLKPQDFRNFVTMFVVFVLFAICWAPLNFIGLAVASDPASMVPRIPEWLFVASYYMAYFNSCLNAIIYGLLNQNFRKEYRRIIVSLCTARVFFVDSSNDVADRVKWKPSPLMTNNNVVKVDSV

Drug metabolism (Liver microsomes [1])	Drug metabolism (Liver microsomes [2])	EC50 [3] [nM]	Ratio Ki (Homo sapiens [4])	Ratio EC50 (Homo sapiens [5])	Drug metabolism (Liver microsomes [6])	Drug metabolism (Liver microsomes [7])	CLint scaled [8] [mL/min/kg]	half-life [9] [min]	Drug metabolism (Liver microsomes [10])	CLint scaled [11] [mL/min/kg]	EC50 [12] [nM]	Ki [13] [nM]	Drug metabolism (Liver microsomes [14])	Ki [15] [nM]	half-life [16] [min]	SMILES
Active	Active	41.6	12	171	Active	Active	312	8.6	Active	290	0.24	39.5	Active	3.39	6	CCC(=O)NCCCc1cc(OC)ccc1Cc1cccc(OC)c1
Active	Active	2.94	96	14	Active	Active	353	7.5	Active	333	0.2	32.7	Active	0.339	5.3	CCC(=O)NCCCc1cc(OC)ccc1-c1cccc(OC)c1
–	–	–	–	–	–	–	25.5	75.3	–	33.1	–	–	–	–	73.2	COc1ccc2[nH]cc(CCNC(C)=O)c2c1 [MELATONIN]
Active	Active	8.38	527	77	Active	Active	102	21.7	Active	115	0.11	38.2	Active	0.073	18.3	CCC(=O)NCCCc1cc(OC)ccc1C#Cc1cccc(OC)c1
–	–	9.03	417	181	–	–	340	9.5	–	262	0.05	121	–	0.291	5.5	CCC(=O)NCCCc1cc(OC)ccc1OCc1cccc(OC)c1
Active	Active	16.3	40	679	Active	Active	367	8.3	Active	301	0.024	22.2	Active	0.55	5.1	CCC(=O)NCCCc1cc(OC)ccc1CCc1cccc(OC)c1
